Experimental data published in ChEMBL document CHEMBL1629602, “Reconstruction of the phenotypes of methicillin-resistant Staphylococcus aureus by replacement of the staphylococcal cassette chromosome mec with a plasmid-borne copy of Staphylococcus sciuri pbpD gene” (2009).
≈ marks a conversion by molar mass, not a printed value.

Columns and labels:
[1] = test system: Staphylococcus aureus; assay: Antibacterial activity against oxacillin, chloramphenicol, erythromycin-susceptible and tetracycline-resistant Staphylococcus aureus COL-S with SCCmec excised; assay type: functional
Summary of the method: (§1)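 Oxacillin MIC by population analysis: overnight-culture aliquots plated on tryptic soy agar with increasing oxacillin concentrations. CFU counted after 72 h at 30°C.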

[2] = test system: Staphylococcus aureus; assay: Antibacterial activity against tetracycline-resistant Staphylococcus aureus COL-S carrying SAmecA plasmid; assay type: functional; summary of the method: as §1
[3] = test system: Staphylococcus aureus; assay: Antibacterial activity against tetracycline-resistant Staphylococcus aureus COL-S carrying SSpbpD plasmid; assay type: functional; summary of the method: as §1
[4] = test system: Staphylococcus aureus; assay: Antibacterial activity against chloramphenicol-resistant Staphylococcus aureus COL carrying mecI-mecR1 plasmid; assay type: functional; summary of the method: as §1
[5] = test system: Staphylococcus aureus; assay: Antibacterial activity against chloramphenicol, tetracycline-resistant Staphylococcus aureus COL-S carrying SAmecA/mecI-mecR1 plasmid; assay type: functional; summary of the method: as §1
[6] = test system: Staphylococcus aureus; assay: Antibacterial activity against chloramphenicol, tetracycline-resistant Staphylococcus aureus COL-S carrying SSpbpD/mecI-mecR1 plasmid; assay type: functional; summary of the method: as §1
[7] = test system: Staphylococcus aureus; assay: Antibacterial activity against chloramphenicol-susceptible and oxacillin, erythromycin, tetracycline-resistant Staphylococcus aureus COL

SMILES	MIC [1] [µg/mL]	MIC [2] [µg/mL]	MIC [3] [µg/mL]	MIC [4] [µg/mL]	MIC [5] [µg/mL]	MIC [6] [µg/mL]	MIC [7] [µg/mL]
CO/N=C(\C(=O)N[C@@H]1C(=O)N2C(C(=O)O)=C(COC(C)=O)CS[C@H]12)c1csc(N)n1 [CEFOTAXIME]	0.8 (≈ 1.76 µM)	800 (≈ 1760 µM)	200 (≈ 439 µM)	6 (≈ 13.2 µM)	6 (≈ 13.2 µM)	6 (≈ 13.2 µM)	800 (≈ 1760 µM)
CO[C@@]1(NC(=O)Cc2cccs2)C(=O)N2C(C(=O)O)=C(COC(N)=O)CS[C@@H]21 [CEFOXITIN]	3 (≈ 7.02 µM)	400 (≈ 936 µM)	200 (≈ 468 µM)	3 (≈ 7.02 µM)	6 (≈ 14 µM)	1.5 (≈ 3.51 µM)	800 (≈ 1870 µM)
CO/N=C(\C(=O)N[C@@H]1C(=O)N2C(C(=O)O)=CCS[C@H]12)c1csc(N)n1 [CEFTIZOXIME]	0.8 (≈ 2.09 µM)	800 (≈ 2090 µM)	400 (≈ 1040 µM)	3 (≈ 7.82 µM)	3 (≈ 7.82 µM)	12 (≈ 31.3 µM)	800 (≈ 2090 µM)
CC1=C(C(=O)O)N2C(=O)[C@@H](NC(=O)[C@H](N)C3=CCC=CC3)[C@H]2SC1 [CEPHRADINE]	6 (≈ 17.2 µM)	400 (≈ 1140 µM)	100 (≈ 286 µM)	6 (≈ 17.2 µM)	12 (≈ 34.3 µM)	3 (≈ 8.59 µM)	400 (≈ 1140 µM)
N[C@@H]1CONC1=O [CYCLOSERINE]	–	8 (≈ 78.4 µM)	0.75 (≈ 7.35 µM)	–	–	–	1 (≈ 9.79 µM)
Cc1onc(-c2ccccc2)c1C(=O)N[C@@H]1C(=O)N2[C@@H]1SC(C)(C)[C@@H]2C(=O)O [OXACILLIN]	0.8 (≈ 1.99 µM)	400 (≈ 996 µM)	400 (≈ 996 µM)	0.4 (≈ 0.996 µM)	0.8 (≈ 1.99 µM)	0.4 (≈ 0.996 µM)	800 (≈ 1990 µM)
